Results from different studies.
Lines come from different studies, so protocols differ.
CDK5 with p35: Cyclin-dependent kinase 5, with p35 (CDK5, Homo sapiens, UniProt Q00535)
CDK5 with p25: Cyclin-dependent kinase 5, with p25 (CDK5, Homo sapiens, UniProt Q00535)
CDK5: Cyclin-dependent kinase 5 (CDK5, Homo sapiens, UniProt Q00535)

Oc1ccc(-c2nc(-c3ccncc3)c(-c3ccc(F)cc3)[nH]2)cc1
remaining signal (CDK5 with p35; cell-free assay; 0.5 µM): 97.3%

Cc1cc(NC(=O)c2cccc3cc(-c4cccc5[nH]nc(N)c45)ccc23)ccc1F
activity vs control (CDK5 with p25; enzyme activity, inhibitor; 0.1 µM): 94%

O=C1Nc2ccc(Cl)cc2C1=Cc1cc(Cl)c(O)c(Cl)c1
remaining signal (CDK5 with p35; cell-free assay; 0.5 µM): 94.5%

N#Cc1ccc(Nc2ccc3[nH]c(=O)[nH]c3c2)c(Cl)c1
remaining binding (CDK5; cell-free assay, competition with immobilised ligand; 1 µM): 100%

Cc1ccc(NC(=O)c2ccc(C)c(C(F)(F)F)c2)cc1C#Cc1nn(C2CCC(O)CC2)c2ncnc(N)c12 (centres unmarked)
remaining signal (CDK5 with p35; cell-free assay; 10 µM): 127%

NS(=O)(=O)c1cc(NC(=O)Cc2ccccc2)ccc1Oc1cccc(Cl)c1
remaining binding (CDK5; cell-free assay, competition with immobilised ligand; 1 µM): 61%

CN(C)C1CCN(CC#Cc2nn(C3CCCC3)c3nc(NCc4ccccc4)ncc23)C1 (centres unmarked)
inhibition (CDK5 with p25; enzyme activity, inhibitor, FRET; 1 µM): 3%

CS(=O)(=O)c1cc(C2(NC(=O)c3cncc4c3cnn4-c3ccc(F)cc3)CC2)ccn1
remaining binding (CDK5; cell-free assay, competition with immobilised ligand; 1 µM): 100%

CCCOc1ccc(OC)c(F)c1C(=O)c1ccc(C(=O)N[C@@H]2CNC[C@H]2NC(=O)c2ccc3[nH]ncc3c2)cc1
remaining activity (CDK5 with p25; enzyme activity, inhibitor; 10 µM): 1%

CC(C)c1ccc(NC(=O)c2cccs2)c(-c2nc3ccccc3[nH]c2=O)c1
activity vs control (CDK5 with p25; enzyme activity, inhibitor; 1 µM): 95%

CC[C@H](C)[C@H](NC(=O)[C@H](CCC(N)=O)NC(=O)[C@H](CC(C)C)NC(=O)[C@H](CCSC)NC(=O)[C@H](CCCCN)NC(=O)[C@H](CO)NC(=O)[C@H](CO)NC(=O)[C@H](CCSC)NC(=O)[C@H](CC(C)C)NC(=O)[C@H](CC(N)=O)NC(=O)[C@@H](NC(=O)[C@@H](NC(=O)[C@H](CO)NC(=O)[C@H](CC(C)C)NC(=O)[C@H](CS)NC(=O)[C@H](CCCNC(=N)N)NC(=O)[C@H](CC(=O)O)NC(=O)[C@H](Cc1c[nH]c2ccccc12)NC(=O)[C@H](Cc1ccccc1)NC(=O)[C@H](C)NC(=O)[C@H](CCC(=O)O)NC(=O)[C@@H](N)CCCCN)C(C)C)[C@@H](C)CC)C(=O)N[C@@H](CC(N)=O)C(=O)N[C@@H](C)C(=O)O
inhibition (CDK5 with p25; enzyme activity, inhibitor, radiometric; 50 µM): 20%
